In ChEMBL document CHEMBL4513216, “Probing the Open Global Health Chemical Diversity Library for Multistage-Active Starting Points for Next-Generation Antimalarials” (ACS Infect Dis, 2020):

Assay: Toxicity liver stage against HepG2, at 10uM
Assay type: cell-based
Set-up: test concentration 10 uM, cell line HepG2-A16-CD81EGFP
Details: human, HepG2-A16-CD81EGFP cells; read-out: INHIBITION
Procedure, shortened: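 Uninfected HepG2-A16-CD81EGFP cells, 3 × 10^3 per well, 1536-well, plated on prespotted compound at 10 μM final, parasite-free screening media added to match infected plates; puromycin 10 μM positive, DMSO 0.5% negative; run in parallel with 48 h PbLuc assay at 37 °C, 5% CO2; viability by CellTiter-Glo luminescence, normalized to controls.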

Row | Structure (SMILES) | cytotoxicity at 10 µM [%]
1 | NC(=O)C1CCN(C(=O)Cn2nc(-c3ccccc3)oc2=O)C1 (stereo not given) | -13
2 | CCn1cnnc1C1CCN(C(=O)c2ccccc2OC)CC1 | -8.62
3 | FC(F)(F)c1ccccc1CCC1CCCN(Cc2cscn2)C1 (stereo not given) | 2.28
4 | O=S(=O)(CCNCc1ccc2c(c1)CCO2)N1CCOCC1 | -9.61
5 | COCCOc1ccccc1C(=O)N(C)Cc1ncc(C)c(OC)c1C | -1.61
6 | CCn1cc(S(=O)(=O)N2CCC(C3CCCCN(C)C3=O)CC2)c(C)n1 (stereo not given) | 6.58
7 | O=C1CC[C@H]2CN(C3CCOCC3)CC[C@H]2N1CCC1=CCCCC1 | -4.76
8 | Cc1cn([C@@H]2CC3(CCNCC3)OC[C@@]2(C)O)c(=O)[nH]c1=O | -5.6
9 | O=C(NCC1(O)CCOC1)NCC1(c2ccccc2Cl)CC1 (stereo not given) | -45.7
10 | CCn1cc2c(n1)C(COCC1CC1)CN(C(=O)c1ccsc1)C2 (stereo not given) | 18.6
11 | CN(C)CCN1CC(C(=O)N2CCC(c3nccn3C)CC2)CC1=O (stereo not given) | -7.2
12 | c1ccc(O[C@H]2CO[C@@]3(CCCN(Cc4nccs4)C3)C2)nc1 | -71.3
13 | Cn1cc(-c2nnn3c2COC(CNCc2cccnc2)C3)cn1 (stereo not given) | 0.824
14 | COCCC1COC2(CCN(C(=O)c3ccco3)CC2)C1 (stereo not given) | 3.63
15 | COCc1nc(CNc2cccc(-c3ncon3)c2)cs1 | 1.22
16 | CC(C)(CNc1cn[nH]c(=O)c1Cl)c1ccc2c(c1)OCO2 | 6.67
17 | O=C(NCCCN1CCOCC1)c1ccn(COc2ccccc2)n1 | 5.5
18 | Cc1cnn(CC2CN(Cc3cccc(C(=O)N(C)C)c3)CCO2)c1 (stereo not given) | -1.73
19 | CC(=O)N1CCN(C2CCc3ccccc32)CC1 (stereo not given) | -44.7
20 | CCC1(CC)CC(=O)N(CC(O)c2cc(F)ccc2F)C1=O (stereo not given) | -4.42
21 | Cc1cc(C(=O)NCc2ccnc(OCC(F)(F)F)c2)no1 | -7.98
22 | Nc1nc2c(c(NC3CCCC3)n1)CCN(C(=O)C1CCOC1)CC2 (stereo not given) | -129

Row | Structure (SMILES) | cytotoxicity at 10 µM [%]
23 | Nc1ncc(-c2ccc(F)cc2)c(C2CCCNC2)n1 (stereo not given) | 0.109
24 | Cc1nc(CN2CCCN(C(=O)c3ccccn3)CC2)oc1C | 0.289
25 | O=C(CN1CCCC(Cn2cncn2)C1)NCc1ccccc1F (stereo not given) | -4.65
26 | Cc1nccc(N2CCN(C3CCOCC3)CC(C(=O)N(C)C)C2)n1 (stereo not given) | 2.12
27 | CN1CCN(Cc2ccc(-c3ccc(C(N)=O)cc3)nc2)CC1 | 5.58
28 | COCCN1CCC1c1cc(NC2CCCC2)nc(C)n1 (stereo not given) | 0.994
29 | C[C@H]1C[C@@H]2CCN(C(=O)c3ccncn3)C[C@H]2O1 | -18.4
30 | O=C(O)c1cccn1-c1ccc2c(c1)OCCO2 | -7.48
31 | COc1cccc2c1OCC(CNC(=O)CCn1cnnn1)C2 (stereo not given) | -144
32 | COCCN(C)C[C@@H]1CN(C(=O)c2cccc(C(F)(F)F)c2)C[C@@H]1CO | -17.5
33 | CC(=O)NCc1nnn2c1CN(c1ncc(C)cn1)CCC2 | -102
34 | O=C(c1ccoc1)N1CCc2c(COCC3CC3)cncc2C1 | -76.9
35 | N[C@H]1CN(C(=O)c2ccccc2OCCc2ccccc2)C[C@@H]1C1CC1 | -2.68
36 | O=C(NCc1ccncc1)C1=NOC2(CCCNC2)C1 (stereo not given) | 5.31
37 | O=C1CC(NCc2cccc(O)c2)CN1CCc1cccc(Cl)c1 (stereo not given) | -130
38 | CN(C)[C@@H]1CCN(c2ncccn2)[C@H]1Cc1cccnc1 | -3.9
39 | Cn1ncc2c1CCCC2NCc1cnc(-c2ccccc2)nc1 (stereo not given) | -5.43
40 | CC(C)c1ncc(CN2C[C@@H](CN3CCC(CO)CC3)[C@@H](CO)C2)cn1 | 20
41 | COc1ccccc1OC1CN(c2ccncc2)C1 | -2.76
42 | O=C(c1ccccc1)N1C[C@H]2CC[C@@H](C1)N(S(=O)(=O)c1cccnc1)C2 | -9.33
43 | O=C(c1nnn(-c2ccccc2)n1)N(CCO)CCO | -1.48
44 | CCOCC(=O)Nc1cc(C)cnc1OC | 4.04

Row | Structure (SMILES) | cytotoxicity at 10 µM [%]
45 | Cc1nn(C)c2nc(NC3CCNCC3)sc12 | -10.4
46 | O=C(CC1CC1)N1CCC2(COCc3cnc(-c4ccccc4)nc32)C1 (stereo not given) | 2.02
47 | Fc1cccc(CN2CCC3(CCN3c3ncccn3)C2)c1 (stereo not given) | 15.3
48 | COc1ccc(CC(C)(O)CNC(=O)Cc2ccc(F)cc2)cc1 (stereo not given) | 3.91
49 | COc1cc(C(=O)N(Cc2ccc(F)cc2)C2CC2)cc2c1OCCO2 | -1.33
50 | Cc1cccc(OCCC(=O)NC(C)c2nnc3n2CCC3)c1 (stereo not given) | -12.8
51 | CC(C)C(=O)N1CCC2(CC1)[C@@H]1CN(C(=O)N(C)C)C[C@@H]1C(=O)N2C | 1.76
52 | CC(C)N(CCSc1ncnc2[nH]ncc12)C(C)C | 0.25
53 | Cc1n[nH]c(C)c1NC(=O)CN1CCOC(Cn2cccn2)C1 (stereo not given) | -2.82
54 | COc1ccc(C(NCc2cccc(O)c2)C2CC2)cc1 (stereo not given) | 4.99
55 | Cc1cncc(C(=O)N2CCC3(CCCN(c4nncs4)C3)C2)c1 (stereo not given) | -99.4
56 | Cc1cccnc1CN1CCN(C(=O)CCn2ccccc2=O)CC1 | 3.34
57 | COCCC(=O)NCc1cccnc1-n1cnc2ccccc21 | -8.42
58 | Cc1ccnc(CC(C)N(C)c2cc(C3CCNCC3)nc(C)n2)c1 (stereo not given) | -46.2
59 | COc1ccc(CN(C)CC2(O)CCNC2)cc1 (stereo not given) | -1.68
60 | O=S(=O)(c1cccs1)N1CCC(c2nc(-c3cccs3)no2)CC1 | 6.14
61 | CNC(=O)c1cccc(CN2CCN(c3ccncc3)CC2)c1 | -19.7
62 | Cc1cccc(N2CCN(CCC(=O)NCc3cccnc3)CC2)c1 | -9.2
63 | Cc1ccsc1CNC(=O)Nc1ccn(CCN2CCOCC2)n1 | 8.28
64 | COCc1cc(O)nc(C2CCCN(Cc3cc(OC)ccc3F)C2)n1 (stereo not given) | 4.42
65 | CN(C)[C@H]1CCN(c2ccnc(C(=O)NCc3ccco3)c2)C1 | 4.12
66 | CC(C)NC(=O)CC1COC2(CCN(Cc3ccsc3)CC2)C1 (stereo not given) | -1.6

Row | Structure (SMILES) | cytotoxicity at 10 µM [%]
67 | CC(C)NC(=O)c1nc2c(s1)CCCN2C(C)C | -143
68 | CCCN1CCCN(C(=O)c2ccc(Oc3cccnc3)cc2)CC1 | -46.9
69 | Cc1cccnc1[C@H](C)NC(=O)c1cccc(CC2CCNCC2)c1 | -5.22
70 | Fc1ccccc1CN1CCCC2(CCN(c3ncccn3)CC2)C1 | -132
71 | COc1ccc2c(c1)NC(=O)C2OC(=O)Cc1ccccc1C (stereo not given) | 45.2
72 | CC(C)c1noc(CCCC(=O)N2CCN(Cc3ccsc3)CC2)n1 | -5.19
73 | COc1cccc2ccn(CC(=O)NCCC(C)C)c12 | -43.3
74 | CCN(C)S(=O)(=O)N1CCCC(CO)(CC=C(C)C)C1 (stereo not given) | -3.41
75 | CN(C)C[C@@H]1CN(C2CCN(c3ccc(Cl)cc3)CC2)C[C@@H]1CO | -9.14
76 | Cc1nc(CC(=O)N2CCc3nc(-c4cnccn4)nc(O)c3C2)cs1 | 16.2
77 | COc1ccccc1NC(=O)c1[nH]nc(C(C)C)c1Br | 8.24
78 | CC(=O)N1CCCC1c1cc(Nc2nnc(C)s2)nc(C)n1 (stereo not given) | -18.2
79 | N#Cc1ccc(CNc2cnn(CCN3CCOCC3)c2)cc1 | -5.75
80 | COC(=O)CCCC(=O)N1CCC(CO)(CCc2ccccc2)CC1 | 1.34
81 | CN1CCN(C[C@@H]2CN(C(=O)NCC3CCCCC3)C[C@@H]2CO)CC1 | -9.18
82 | CCOc1ncccc1C(=O)N1CCCC(c2nncn2C)C1 (stereo not given) | -8.47
83 | CCc1c(C)nc(C)nc1N1C[C@@H](CN(C)C)[C@@H](CO)C1 | -0.247
84 | CCOc1cc(CN(C)CC(C)(C)O)ccc1OC(F)F | 2.31
85 | COc1coc(CN2CCCC(CCc3ccc(F)c(F)c3)C2)cc1=O (stereo not given) | 1.95
86 | Cc1n[nH]c(C2CN(CC(=O)NCCC3=CCCCC3)CCO2)n1 (stereo not given) | 12.9
87 | COC(=O)c1ccc(OCC(=O)N(C)Cc2ccsc2)c(OC)c1 | 5.98
88 | Cc1nc(C(=O)N(C)C2CC(=O)N(Cc3ccccc3)C2=O)cs1 (stereo not given) | 0.423

Row | Structure (SMILES) | cytotoxicity at 10 µM [%]
89 | O=C(c1ccnnc1)N1C[C@H]2CN(Cc3cccc(F)c3)C(=O)[C@H]2C1 | -77.3
90 | CNc1nc(C(=O)N2CCCC(c3nccn3CC3CCC3)C2)cs1 (stereo not given) | -16.7
91 | Cn1cnnc1C1CCCN(C(=O)NCCOc2ccccc2)C1 (stereo not given) | 7.48
92 | CO[C@H]1CN(C(=O)c2ccc3c(c2)OCO3)[C@@H]2COC[C@H]12 | -142
93 | COc1ccc(-c2nc(CNCCn3cccn3)cs2)cc1 | -1.17
94 | Cc1cc(N[C@H]2CN(CC(C)(C)N3CCOCC3)C[C@@H]2C2CC2)ncn1 | 2.03
95 | CC(C)CCN(C(=O)c1ccc(-n2ncc(C#N)c2N)cc1)C1CC1 | -23.6
96 | Cc1ncc(CN2CCCC(c3nc4ccccc4n3C(C)C)C2)s1 (stereo not given) | -24.9
97 | CC(C)CC1COCCN1C(=O)Cc1cccs1 (stereo not given) | 5.84
98 | CN1CC[C@H](N(Cc2ccccc2)CC2CC2)C[C@H](O)C1 | -1.47
99 | O=C1OCCN1CCc1nc(-c2cc3c4c(c2)CC(=O)N4CCC3)cs1 | -7.1
100 | CC(C)CCn1c(=O)[nH]c2cn(-c3ccc(F)cc3)c(=O)n21 | 2.97
101 | O=C(N1CCCC1)N1CCO[C@H]2[C@@H](OCc3cccnc3)CC[C@@H]21 | -1.6
102 | O=S(=O)(NCCN1CC=CC1)c1ccc(Cl)cc1 | -6.04
103 | CC(C)(C)CC(=O)N1CC[C@H]2CC(=O)N(CCc3c[nH]cn3)CC[C@H]2C1 | -3.97
104 | O=C1NCCCCC1Sc1nnc(C2CC2)n1C1CC1 (stereo not given) | -6
105 | COCCCS(=O)(=O)N1CCN(c2cccc(O)c2)CC1 | 4.42
106 | CC(C)N(CCCNC(=O)C1CC1)S(C)(=O)=O | -5.55
107 | Cc1ccc(C)c(OC(C)C(=O)Nc2cccnc2)c1 (stereo not given) | 7.39
108 | O=C(c1cnn[nH]1)N(Cc1ccncc1)CC1CCCO1 (stereo not given) | 2.86
109 | Cc1cc(CN2CCN(CC(O)c3ccc(Cl)cc3)CC2)no1 (stereo not given) | -7.06
110 | CC(C)[C@H]1CN(S(C)(=O)=O)C[C@@H]1NC(=O)c1ccnc(N)c1 | 8
